Active and inactive are the calls of the source. Unless noted, the rule behind the calls is not given here.
Tests used:
[1] = tested on: Saccharomyces cerevisiae; experiment: Downregulation of EGT2 mRNA expression in delta snq2, delta pdr5 and delta erg6 knock out yeast YRP1 at 25 µM after 2 hrs by high-density oligonucleotide array; type: functional, organism-based; conditions: 25 M
How it was run: (§1)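 Drug-sensitized S. cerevisiae cultures grown to late logarithmic phase, then exposed to 25 μM inhibitor for 2 h. Polyadenylated mRNA isolated, converted to biotin-labeled cRNA and hybridized to a set of four high-density arrays carrying more than 260,000 25-nucleotide oligomers. Transcripts scored as changed when they shifted more than twofold in triplicate hybridizations for each of two independent experiments.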

[2] = tested on: Saccharomyces cerevisiae; experiment: Decrease in RPS24A mRNA level in delta snq2, delta pdr5 and delta erg6 knock out yeast YRP1 at 25 µM after 2 hrs by high-density oligonucleotide array; type: functional; how it was run: as §1
[3] = tested on: Saccharomyces cerevisiae; experiment: Increase in UB14 mRNA level in delta snq2, delta pdr5 and delta erg6 knock out yeast YRP1 at 25 µM after 2 hrs by high-density oligonucleotide array; type: functional, organism-based; how it was run: as §1
[4] = tested on: Saccharomyces cerevisiae; experiment: Growth inhibition of delta snq2, delta pdr5 and delta erg6 knock out yeast YRP1 assessed as synchronization by FACS analysis; type: functional, organism-based
[5] = tested on: Saccharomyces cerevisiae; experiment: Effect on PGM2 gene expression in delta snq2, delta pdr5 and delta erg6 knock out yeast YRP1 assessed as change in mRNA level at 25 µM after 2 hrs by high-density oligonucleotide array; type: functional, organism-based; conditions: 25 M; how it was run: as §1
[6] = tested on: Saccharomyces cerevisiae; experiment: Effect on YDR281C gene expression in delta snq2, delta pdr5 and delta erg6 knock out yeast YRP1 bearing cdc28-4 mutant allele assessed as change in mRNA level at 25 µM after 2 hrs by high-density oligonucleotide array; type: functional, organism-based
[7] = tested on: Saccharomyces cerevisiae; experiment: Induction of YPR184W gene expression in delta snq2, delta pdr5 and delta erg6 knock out yeast YRP1 at 25 µM after 2 hrs by high-density oligonucleotide array; type: functional, organism-based
How it was run: (§2)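 Drug-sensitized yeast strain grown to late logarithmic phase, then exposed to 25 μM inhibitor for 2 h. Polyadenylated mRNA was isolated and converted to biotin-labeled cRNA, which was hybridized to a set of four arrays carrying over 260,000 25-nucleotide oligomers. Transcripts changing more than twofold were scored, from triplicate hybridizations in each of two independent experiments.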

[8] = tested on: Saccharomyces cerevisiae; experiment: Upregulation of PMC1 gene expression in delta snq2, delta pdr5 and delta erg6 knock out yeast YRP1 at 25 µM after 2 hrs by high-density oligonucleotide array; type: functional, organism-based; how it was run: as §2
[9] = tested on: Saccharomyces cerevisiae; experiment: Effect on YGR043C gene expression in delta snq2, delta pdr5 and delta erg6 knock out yeast YRP1 assessed as change in mRNA level at 25 µM after 2 hrs by high-density oligonucleotide array; type: functional, organism-based; how it was run: as §1
[10] = tested on: Saccharomyces cerevisiae; experiment: Upregulation of YDL223c gene expression in delta snq2, delta pdr5 and delta erg6 knock out yeast YRP1 at 25 µM after 2 hrs by high-density oligonucleotide array; type: functional, organism-based; conditions: 25 M; how it was run: as §2
[11] = tested on: Saccharomyces cerevisiae; experiment: Downregulation of CLB1 mRNA expression in delta snq2, delta pdr5 and delta erg6 knock out yeast YRP1 at 25 µM after 2 hrs by high-density oligonucleotide array; type: functional, organism-based; conditions: 25 M; how it was run: as §1
[12] = tested on: Saccharomyces cerevisiae; experiment: Upregulation of HSP26 gene expression in delta snq2, delta pdr5 and delta erg6 knock out yeast YRP1 at 25 µM after 2 hrs by high-density oligonucleotide array; type: functional, organism-based; how it was run: as §2
[13] = tested on: Saccharomyces cerevisiae; experiment: Upregulation of PDR15 gene expression in delta snq2, delta pdr5 and delta erg6 knock out yeast YRP1 at 25 µM after 2 hrs by high-density oligonucleotide array; type: functional, organism-based; conditions: 25 M; how it was run: as §2
[14] = tested on: Saccharomyces cerevisiae; experiment: Effect on TFS1 gene expression in delta snq2, delta pdr5 and delta erg6 knock out yeast YRP1 assessed as change in mRNA level at 25 µM after 2 hrs by high-density oligonucleotide array; type: functional, organism-based; how it was run: as §1
[15] = tested on: Saccharomyces cerevisiae; experiment: Induction of GPH1 gene expression in delta snq2, delta pdr5 and delta erg6 knock out yeast YRP1 bearing cdc28-4 mutant allele at 25 µM after 2 hrs by high-density oligonucleotide array; type: functional, organism-based; conditions: 25 M
How it was run: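 cdc28-4 temperature-sensitive strain and its isogenic wild type were profiled at the permissive temperature of 25°C. Polyadenylated mRNA was converted to biotin-labeled cRNA and hybridized to high-density oligonucleotide arrays. Transcripts changing more than twofold were scored, from triplicate hybridizations of RNA from a single experiment.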

[16] = tested on: Saccharomyces cerevisiae; experiment: Decrease in RPL4A mRNA level in delta snq2, delta pdr5 and delta erg6 knock out yeast YRP1 at 25 µM after 2 hrs by high-density oligonucleotide array; type: functional; how it was run: as §1
[17] = tested on: Saccharomyces cerevisiae; experiment: Effect on YHR143W gene expression in delta snq2, delta pdr5 and delta erg6 knock out yeast YRP1 assessed as change in mRNA level at 25 µM after 2 hrs by high-density oligonucleotide array; type: functional, organism-based; conditions: 25 M; how it was run: as §1
[18] = tested on: Saccharomyces cerevisiae; experiment: Effect on CTS1 gene expression in delta snq2, delta pdr5 and delta erg6 knock out yeast YRP1 assessed as change in mRNA level at 25 µM after 2 hrs by high-density oligonucleotide array; type: functional, organism-based; conditions: 25 M; how it was run: as §1
[19] = tested on: Saccharomyces cerevisiae; experiment: Effect on FAR1 gene expression in delta snq2, delta pdr5 and delta erg6 knock out yeast YRP1 assessed as change in mRNA level at 25 µM after 2 hrs by high-density oligonucleotide array; type: functional, organism-based; how it was run: as §1
[20] = tested on: Saccharomyces cerevisiae; experiment: Increase in HSP12 mRNA level in delta snq2, delta pdr5 and delta erg6 knock out yeast YRP1 at 25 µM after 2 hrs by high-density oligonucleotide array; type: functional, organism-based; how it was run: as §1
[21] = tested on: Saccharomyces cerevisiae; experiment: Decrease in RPL26B mRNA level in delta snq2, delta pdr5 and delta erg6 knock out yeast YRP1 at 25 µM after 2 hrs by high-density oligonucleotide array; type: functional; how it was run: as §1
[22] = tested on: Saccharomyces cerevisiae; experiment: Effect on HAC1 gene expression in delta snq2, delta pdr5 and delta erg6 knock out yeast YRP1 assessed as change in mRNA level at 25 µM after 2 hrs by high-density oligonucleotide array; type: functional, organism-based; how it was run: as §1
[23] = tested on: Saccharomyces cerevisiae; experiment: Effect on ATR1 gene expression in delta snq2, delta pdr5 and delta erg6 knock out yeast YRP1 bearing cdc28-4 mutant allele assessed as change in mRNA level at 25 µM after 2 hrs by high-density oligonucleotide array; type: functional, organism-based
[24] = tested on: Saccharomyces cerevisiae; experiment: Upregulation of GSC2 gene expression in delta snq2, delta pdr5 and delta erg6 knock out yeast YRP1 at 25 µM after 2 hrs by high-density oligonucleotide array; type: functional, organism-based; conditions: 25 M; how it was run: as §2
[25] = tested on: Saccharomyces cerevisiae; experiment: Effect on YCL009c gene expression in delta snq2, delta pdr5 and delta erg6 knock out yeast YRP1 bearing cdc28-4 mutant allele assessed as change in mRNA level at 25 µM after 2 hrs by high-density oligonucleotide array; type: functional, organism-based
[26] = tested on: Saccharomyces cerevisiae; experiment: Effect on HTA1 gene expression in delta snq2, delta pdr5 and delta erg6 knock out yeast YRP1 bearing cdc28-4 mutant allele assessed as change in mRNA level at 25 µM after 2 hrs by high-density oligonucleotide array; type: functional, organism-based
[27] = tested on: Saccharomyces cerevisiae; experiment: Induction of PFK26 gene expression in delta snq2, delta pdr5 and delta erg6 knock out yeast YRP1 at 25 µM after 2 hrs by high-density oligonucleotide array; type: functional, organism-based; conditions: 25 M; how it was run: as §2
[28] = tested on: Saccharomyces cerevisiae; experiment: Induction of HXT5 gene expression in delta snq2, delta pdr5 and delta erg6 knock out yeast YRP1 at 25 µM after 2 hrs by high-density oligonucleotide array; type: functional, organism-based; how it was run: as §2
[29] = tested on: Saccharomyces cerevisiae; experiment: Increase in PHO80 mRNA level in delta snq2, delta pdr5 and delta erg6 knock out yeast YRP1 at 25 µM after 2 hrs by high-density oligonucleotide array; type: functional, organism-based; how it was run: as §1
[30] = tested on: Saccharomyces cerevisiae; experiment: Induction of PCK1 gene expression in delta snq2, delta pdr5 and delta erg6 knock out yeast YRP1 at 25 µM after 2 hrs by high-density oligonucleotide array; type: functional, organism-based; conditions: 25 M; how it was run: as §2
[31] = tested on: Saccharomyces cerevisiae; experiment: Upregulation of INO1 gene expression in delta snq2, delta pdr5 and delta erg6 knock out yeast YRP1 at 25 µM after 2 hrs by high-density oligonucleotide array; type: functional, organism-based; conditions: 25 M; how it was run: as §2

## CC(C)n1cnc2/c(=N/c3cccc(Cl)c3)nc(NCCO)[nH]c21
[1]
  Activity: Active
[2]
  fold change (FC): 3
[3]
  Activity: Active
[4]
  Activity: inactive
[5]
  Activity: Active
[6]
  Activity: Active
[7]
  Activity: Active
[8]
  Activity: Active
[9]
  Activity: Active
[10]
  Activity: Active
[11]
  Activity: Active
[12]
  Activity: Active
[13]
  Activity: Active
[14]
  Activity: Active
[15]
  Activity: Active
[16]
  fold change (FC): 3
[17]
  Activity: Active
[18]
  Activity: Active
[19]
  Activity: Active
[20]
  Activity: Active
[21]
  fold change (FC): 3
[22]
  Activity: Active
[23]
  Activity: Active
[24]
  Activity: Active
[25]
  Activity: Active
[26]
  Activity: Active
[27]
  Activity: Active
[28]
  Activity: Active
[29]
  Activity: Active
[30]
  Activity: Active
[31]
  Activity: Active

## CN1CC[C@H](c2c(O)cc(O)c3c(=O)cc(-c4ccccc4Cl)oc23)[C@H](O)C1 [ALVOCIDIB]
[1]
  Activity: Active
[2]
  fold change (FC): 3
[3]
  Activity: Active
[4]
  Activity: inactive
[5]
  Activity: Active
[6]
  Activity: Active
[7]
  Activity: Active
[8]
  Activity: Active
[9]
  Activity: Active
[10]
  Activity: Active
[11]
  Activity: Active
[12]
  Activity: Active
[13]
  Activity: Active
[14]
  Activity: Active
[15]
  Activity: Active
[16]
  fold change (FC): 3
[17]
  Activity: Active
[18]
  Activity: Active
[19]
  Activity: Active
[20]
  Activity: Active
[21]
  fold change (FC): 3
[22]
  Activity: Active
[23]
  Activity: Active
[24]
  Activity: Active
[25]
  Activity: Active
[26]
  Activity: Active
[27]
  Activity: Active
[28]
  Activity: Active
[29]
  Activity: Active
[30]
  Activity: Active
[31]
  Activity: Active

— ChEMBL document CHEMBL1153829, “Exploiting chemical libraries, structure, and genomics in the search for kinase inhibitors” (Science, 1998)
